Assay [1] concerns the target T1, Phosphotyrosine protein phosphatase (Mycobacterium tuberculosis, UniProt A0A045ISB3).
T1 sequence (A0A045ISB3 whole entry): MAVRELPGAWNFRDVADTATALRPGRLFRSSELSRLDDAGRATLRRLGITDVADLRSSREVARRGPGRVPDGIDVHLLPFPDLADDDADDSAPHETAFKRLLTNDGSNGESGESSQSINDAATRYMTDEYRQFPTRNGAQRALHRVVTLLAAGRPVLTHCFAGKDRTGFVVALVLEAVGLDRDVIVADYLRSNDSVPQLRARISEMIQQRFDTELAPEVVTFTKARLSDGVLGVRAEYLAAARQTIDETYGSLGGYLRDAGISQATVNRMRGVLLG
The assay can be described thus: Inhibition of Mycobacterium tuberculosis His-tagged PtpB expressed in Escherichia coli Rosetta 2 (DE3) using pNPP as substrate after 30 mins by spectrophotometric method.

Assay [2] concerns the target T2, Tyrosine-protein phosphatase non-receptor type 1 (Homo sapiens, UniProt P18031).
T2 sequence (P18031 whole entry): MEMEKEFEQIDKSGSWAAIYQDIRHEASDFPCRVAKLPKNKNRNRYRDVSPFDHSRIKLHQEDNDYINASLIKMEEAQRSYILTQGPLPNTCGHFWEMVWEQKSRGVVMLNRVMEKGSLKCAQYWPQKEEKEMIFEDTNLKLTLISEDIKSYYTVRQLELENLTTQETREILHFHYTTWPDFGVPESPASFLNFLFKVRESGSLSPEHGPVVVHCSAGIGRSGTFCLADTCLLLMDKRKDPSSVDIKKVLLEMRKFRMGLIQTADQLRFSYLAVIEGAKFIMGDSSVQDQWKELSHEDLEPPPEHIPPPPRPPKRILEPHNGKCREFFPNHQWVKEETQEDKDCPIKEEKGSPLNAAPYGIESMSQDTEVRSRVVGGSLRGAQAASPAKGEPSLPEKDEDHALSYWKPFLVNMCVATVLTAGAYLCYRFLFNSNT
The assay can be described thus: Inhibition of human PTPN1 expressed in Escherichia coli Rosetta 2 (DE3) using pNPP as substrate after 45 mins by spectrophotometric method.

The target in assay [3] is T3, Tyrosine-protein phosphatase non-receptor type 2 (Homo sapiens, UniProt P17706).
T3 sequence (P17706 whole entry): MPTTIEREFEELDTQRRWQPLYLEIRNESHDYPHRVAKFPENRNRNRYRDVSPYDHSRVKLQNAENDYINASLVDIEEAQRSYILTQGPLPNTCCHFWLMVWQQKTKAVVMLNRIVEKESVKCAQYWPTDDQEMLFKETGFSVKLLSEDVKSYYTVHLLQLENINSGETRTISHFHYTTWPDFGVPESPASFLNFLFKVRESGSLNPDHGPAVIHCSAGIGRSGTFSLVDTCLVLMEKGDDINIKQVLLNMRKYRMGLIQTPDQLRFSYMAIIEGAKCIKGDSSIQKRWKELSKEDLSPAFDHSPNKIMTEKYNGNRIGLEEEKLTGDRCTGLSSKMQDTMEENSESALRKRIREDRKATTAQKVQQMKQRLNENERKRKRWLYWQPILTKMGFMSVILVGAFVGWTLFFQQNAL
Description: Inhibition of human PTPN2 expressed in Escherichia coli Rosetta 2 (DE3) using pNPP as substrate after 45 mins by spectrophotometric method.

Assay [4] addresses T4, Tyrosine-protein phosphatase non-receptor type 5 (Homo sapiens, UniProt P54829).
T4 sequence (P54829 whole entry): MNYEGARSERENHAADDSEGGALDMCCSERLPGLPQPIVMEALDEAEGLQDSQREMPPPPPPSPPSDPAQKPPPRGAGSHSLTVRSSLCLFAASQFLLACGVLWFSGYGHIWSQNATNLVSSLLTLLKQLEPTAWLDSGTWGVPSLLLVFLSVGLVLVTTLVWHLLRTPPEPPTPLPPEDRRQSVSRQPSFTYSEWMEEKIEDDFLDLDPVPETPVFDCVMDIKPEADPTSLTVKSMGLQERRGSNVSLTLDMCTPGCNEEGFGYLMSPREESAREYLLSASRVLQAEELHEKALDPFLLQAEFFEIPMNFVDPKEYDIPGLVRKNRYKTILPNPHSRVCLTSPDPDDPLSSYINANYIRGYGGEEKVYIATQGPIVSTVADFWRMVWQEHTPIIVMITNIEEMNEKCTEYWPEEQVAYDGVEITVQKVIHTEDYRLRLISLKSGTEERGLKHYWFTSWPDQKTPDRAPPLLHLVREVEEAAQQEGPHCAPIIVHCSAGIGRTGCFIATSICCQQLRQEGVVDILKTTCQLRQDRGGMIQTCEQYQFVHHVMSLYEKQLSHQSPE
Description: Inhibition of human PTPN5 expressed in Escherichia coli Rosetta 2 (DE3) using pNPP as substrate after 45 mins by spectrophotometric method.

The test system of assay [5] is Mycobacterium tuberculosis. Description: Antitubercular activity against Mycobacterium tuberculosis H37Rv after 5 days at 200 uM relative to control. Type of assay: functional. Particulars: 120 h. In a few lines: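 M. tuberculosis grown in liquid culture with compound at a fixed 200 μM for 5 days. Growth inhibition expressed as percent of control.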

The structures appear in SMILES notation. Where only a bound is given, the exact number is not on record here.

As for `O=S(=O)(Nc1ccc(-c2nc3cc(NS(=O)(=O)c4ccccc4C(F)(F)F)ccc3o2)cc1)c1ccccc1C(F)(F)F`, the IC50 amounted to 8.1 µM in assay [1], 14 µM in assay [2], 22 µM in assay [3] and 15 µM in assay [4]. 200 µM produced 35% inhibition in assay [5].

Take `O=C(O)c1ccccc1S(=O)(=O)Nc1ccc(-c2nc3cc(NS(=O)(=O)c4ccccc4C(=O)O)ccc3o2)cc1`: the IC50 in assay [1] was 4.2 µM; in assay [2], above 100 µM; in assay [3] it was above 100 µM; in assay [4], above 100 µM. In assay [5], 200 µM produced 22% inhibition.

On to `O=S(=O)(Nc1ccc(-c2nc3cc(NS(=O)(=O)c4cccc5nonc45)ccc3o2)cc1)c1ccc(Cl)s1`, for which the IC50 amounted to 8.6 µM in assay [1], 16 µM in assay [2], 25 µM in assay [3] and 19 µM in assay [4]. In assay [5], the inhibition at 200 µM worked out at 14%.

For `Cc1cccc(S(=O)(=O)Nc2ccc(-c3nc4cc(NS(=O)(=O)c5cccc(C)c5)ccc4o3)cc2)c1`, the IC50 worked out at 5.8 µM in assay [1], 13 µM in assay [2], 17 µM in assay [3] and 16 µM in assay [4]. The molecule further registered an inhibition at 200 µM in assay [5] of 0%.

On to `Cc1ccc(S(=O)(=O)Nc2ccc(-c3nc4cc(NS(=O)(=O)c5ccc(C)cc5)ccc4o3)cc2)cc1`, for which the IC50 turned out to be 6.9 µM in assay [1], 14 µM in assay [2], 18 µM in assay [3] and 14 µM in assay [4]. The inhibition at 200 µM in assay [5] is 0%.

Consider `O=S(=O)(Nc1ccc(-c2nc3cc(NS(=O)(=O)c4ccc(Cl)s4)ccc3o2)cc1)c1ccc(F)c(C(F)(F)F)c1`, for which the IC50 in assay [1] was 6.8 µM; in assay [2], 8.6 µM; in assay [3], 8.5 µM; in assay [4] it was 14 µM. The same molecule showed an inhibition at 200 µM in assay [5] of 0%.

For the molecule `O=[N+]([O-])c1cccc(S(=O)(=O)Nc2ccc(-c3nc4cc(NS(=O)(=O)c5cccc([N+](=O)[O-])c5)ccc4o3)cc2)c1`, the half-maximal inhibitory concentration (IC50) was 9.1 µM in assay [1], 14 µM in assay [2], 29 µM in assay [3] and 24 µM in assay [4]. For the same molecule, the inhibition at 200 µM in assay [5] worked out at 0%.

For `O=S(=O)(Nc1ccc(-c2nc3cc(NS(=O)(=O)c4ccc(Cl)cc4)ccc3o2)cc1)c1ccc(Cl)cc1`, the IC50 in assay [1] amounted to 4.3 µM; in assay [2], 8.1 µM; in assay [3], 19 µM; in assay [4] it was 12 µM. The molecule also came in with an inhibition at 200 µM in assay [5] of 0%.

`O=[N+]([O-])c1ccc(S(=O)(=O)Nc2ccc(-c3nc4cc(NS(=O)(=O)c5ccc([N+](=O)[O-])cc5)ccc4o3)cc2)cc1`: the IC50 is 6.2 µM in assay [1], 27 µM in assay [2], 28 µM in assay [3] and 18 µM in assay [4]. The inhibition at 200 µM in assay [5] turned out to be 0%.

With `O=S(=O)(Nc1ccc(-c2nc3cc(NS(=O)(=O)c4ccc(Cl)s4)ccc3o2)cc1)c1ccccc1`, the IC50 in assay [1] was found to be 6.7 µM; in assay [2], 19 µM; in assay [3], 29 µM; in assay [4], 17 µM. In addition, in assay [5], the inhibition at 200 µM stood at 41%.

As for `COc1ccc(S(=O)(=O)Nc2ccc(-c3nc4cc(NS(=O)(=O)c5ccc(Cl)s5)ccc4o3)cc2)cc1`, the IC50 in assay [1] amounted to 11 µM; in assay [2], 11 µM; in assay [3], 16 µM; in assay [4] it was 16 µM. This molecule also yielded an inhibition at 200 µM in assay [5] of 25%.

Regarding `COC(=O)c1ccc(S(=O)(=O)Nc2ccc(-c3nc4cc(NS(=O)(=O)c5ccc(C(=O)OC)cc5)ccc4o3)cc2)cc1`, the half-inhibitory concentration (IC50) amounted to 11 µM in assay [1], 11 µM in assay [2], 17 µM in assay [3] and 22 µM in assay [4]. In addition, in assay [5], 200 µM produced 0% inhibition.

For the molecule `O=S(=O)(Nc1ccc(-c2nc3cc(NS(=O)(=O)c4cccc(Cl)c4)ccc3o2)cc1)c1cccc(Cl)c1`, the half-maximal inhibitory concentration (IC50) was determined as 2.3 µM in assay [1], 16 µM in assay [2], 17 µM in assay [3] and 13 µM in assay [4]. Moreover, the inhibition at 200 µM in assay [5] is 0%.

For `O=S(=O)(Nc1ccc2oc(-c3ccc(NS(=O)(=O)c4cccc5ccccc45)cc3)nc2c1)c1ccc(Cl)s1`, the IC50 in assay [1] turned out to be 2.7 µM; in assay [2], 5.4 µM; in assay [3], 15 µM; in assay [4], 9.1 µM. The same molecule gave an inhibition at 200 µM in assay [5] of 0%.

For the molecule `O=S(=O)(Nc1ccc(-c2nc3cc(NS(=O)(=O)c4ccc(Cl)s4)ccc3o2)cc1)c1ccc(Cl)c(C(F)(F)F)c1`, the half-maximal inhibitory concentration (IC50) stood at 2 µM in assay [1], 7.6 µM in assay [2], 13 µM in assay [3] and 12 µM in assay [4]. Further, the inhibition at 200 µM in assay [5] stood at 0%.

Turning to `O=S(=O)(Nc1ccc(-c2nc3cc(NS(=O)(=O)c4ccc(Cl)s4)ccc3o2)cc1)c1ccc2ccccc2c1`, the half-maximal inhibitory concentration (IC50) in assay [1] was determined as 3.9 µM; in assay [2] it was 6.9 µM; in assay [3], 13 µM; in assay [4], 11 µM. Moreover, the inhibition at 200 µM in assay [5] was 0%.

With `O=C(O)c1ccc(S(=O)(=O)Nc2ccc(-c3nc4cc(NS(=O)(=O)c5ccc(C(=O)O)cc5)ccc4o3)cc2)cc1`, the IC50 in assay [1] was 12 µM; in assay [2] it was above 100 µM; in assay [3], above 100 µM; in assay [4] it was above 100 µM. Testing at 200 µM in assay [5] gave an inhibition of 10%.

Turning to `O=c1ccc2cc(S(=O)(=O)Nc3ccc(-c4nc5cc(NS(=O)(=O)c6ccc7oc(=O)ccc7c6)ccc5o4)cc3)ccc2o1`, the 50% inhibitory concentration (IC50) in assay [1] stood at 8.7 µM; in assay [2] it was 6.3 µM; in assay [3], 9.1 µM; in assay [4], 17 µM. Further, the inhibition at 200 µM in assay [5] was determined as 23%.

In the case of `O=[N+]([O-])c1cc(S(=O)(=O)Nc2ccc(-c3nc4cc(NS(=O)(=O)c5ccc(Cl)s5)ccc4o3)cc2)ccc1Cl`, the half-inhibitory concentration (IC50) was found to be 4 µM in assay [1], 8 µM in assay [2], 18 µM in assay [3] and 15 µM in assay [4]. The molecule also came in with an inhibition at 200 µM in assay [5] of 29%.

For the molecule `CCc1ccc(S(=O)(=O)Nc2ccc(-c3nc4cc(NS(=O)(=O)c5ccc(Cl)s5)ccc4o3)cc2)cc1`, the IC50 in assay [1] was 6.5 µM; in assay [2], 14 µM; in assay [3], 12 µM; in assay [4], 12 µM. Further, the inhibition at 200 µM in assay [5] amounted to 11%.

For `O=S(=O)(Nc1ccc2oc(-c3ccc(NS(=O)(=O)c4ccc(Cl)s4)cc3)nc2c1)c1ccc(Cl)c(C(F)(F)F)c1`, the half-inhibitory concentration (IC50) in assay [1] was determined as 3.8 µM; in assay [2] it was 7.6 µM; in assay [3], 14 µM; in assay [4], 11 µM. Further, the inhibition at 200 µM in assay [5] was determined as 0%.

For the molecule `CCc1ccc(S(=O)(=O)Nc2ccc3oc(-c4ccc(NS(=O)(=O)c5ccc(Cl)s5)cc4)nc3c2)cc1`, the IC50 in assay [1] was determined as 7.1 µM; in assay [2] it was 11 µM; in assay [3], 15 µM; in assay [4], 15 µM. In addition, the inhibition at 200 µM in assay [5] was determined as 0%.

For `C=Cc1ccc(S(=O)(=O)Nc2ccc3oc(-c4ccc(NS(=O)(=O)c5ccc(Cl)s5)cc4)nc3c2)cc1`, the IC50 in assay [1] was 3.9 µM; in assay [2], 7.2 µM; in assay [3], 12 µM; in assay [4], 12 µM. For the same molecule, the inhibition at 200 µM in assay [5] worked out at 10%.
